In ChEMBL document CHEMBL4765437, “Design, synthesis and biological evaluation of pyrazolo[3,4-d]pyrimidine-based protein kinase D inhibitors” (Eur J Med Chem, 2020):
Activity calls are given as the source filed them. The calls are words filed in the database; no cut-off is given here.

Tests used:
[1] = test system: LN-229; test: Antiproliferative activity against human LN-229 cells assessed as reduction in cell viability incubated for 72 hrs by IncuCyte live-cell automated imaging analysis; conditions: LN-229, 72 h
[2] = test system: CAPAN-1; test: Antiproliferative activity against human CAPAN-1 cells assessed as reduction in cell viability incubated for 72 hrs by IncuCyte live-cell automated imaging analysis; conditions: CAPAN-1, 72 h
[3] = test system: HCT-116; test: Antiproliferative activity against human HCT-116 cells assessed as reduction in cell viability incubated for 72 hrs by IncuCyte live-cell automated imaging analysis; conditions: HCT-116, 72 h
[4] = test system: NCI-H460; test: Antiproliferative activity against human NCI-H460 cells assessed as reduction in cell viability incubated for 72 hrs by IncuCyte live-cell automated imaging analysis; conditions: NCI-H460, 72 h
[5] = Antiproliferative activity against human DND41 cells assessed as reduction in cell viability incubated for 72 hrs by IncuCyte live-cell automated imaging analysis; conditions: DND41, 72 h
[6] = test system: HL-60; test: Antiproliferative activity against human HL-60 cells assessed as reduction in cell viability incubated for 72 hrs by IncuCyte live-cell automated imaging analysis; conditions: HL-60, 72 h
[7] = test system: K562; test: Antiproliferative activity against human K562 cells assessed as reduction in cell viability incubated for 72 hrs by IncuCyte live-cell automated imaging analysis; conditions: K562, 72 h
[8] = test system: Z-138; test: Antiproliferative activity against human Z138 cells assessed as reduction in cell viability incubated for 72 hrs by IncuCyte live-cell automated imaging analysis; conditions: Z-138, 72 h
[9] = biological target: T1, Serine/threonine-protein kinase D1 (Homo sapiens, UniProt Q15139); test: Inhibition of recombinant FLAG-tagged PKD1 (unknown origin) expressed in HEK293T cells using Syntide-2 as substrate measured after 15 mins by ADP-Glo assay
T1 sequence (Q15139 whole entry): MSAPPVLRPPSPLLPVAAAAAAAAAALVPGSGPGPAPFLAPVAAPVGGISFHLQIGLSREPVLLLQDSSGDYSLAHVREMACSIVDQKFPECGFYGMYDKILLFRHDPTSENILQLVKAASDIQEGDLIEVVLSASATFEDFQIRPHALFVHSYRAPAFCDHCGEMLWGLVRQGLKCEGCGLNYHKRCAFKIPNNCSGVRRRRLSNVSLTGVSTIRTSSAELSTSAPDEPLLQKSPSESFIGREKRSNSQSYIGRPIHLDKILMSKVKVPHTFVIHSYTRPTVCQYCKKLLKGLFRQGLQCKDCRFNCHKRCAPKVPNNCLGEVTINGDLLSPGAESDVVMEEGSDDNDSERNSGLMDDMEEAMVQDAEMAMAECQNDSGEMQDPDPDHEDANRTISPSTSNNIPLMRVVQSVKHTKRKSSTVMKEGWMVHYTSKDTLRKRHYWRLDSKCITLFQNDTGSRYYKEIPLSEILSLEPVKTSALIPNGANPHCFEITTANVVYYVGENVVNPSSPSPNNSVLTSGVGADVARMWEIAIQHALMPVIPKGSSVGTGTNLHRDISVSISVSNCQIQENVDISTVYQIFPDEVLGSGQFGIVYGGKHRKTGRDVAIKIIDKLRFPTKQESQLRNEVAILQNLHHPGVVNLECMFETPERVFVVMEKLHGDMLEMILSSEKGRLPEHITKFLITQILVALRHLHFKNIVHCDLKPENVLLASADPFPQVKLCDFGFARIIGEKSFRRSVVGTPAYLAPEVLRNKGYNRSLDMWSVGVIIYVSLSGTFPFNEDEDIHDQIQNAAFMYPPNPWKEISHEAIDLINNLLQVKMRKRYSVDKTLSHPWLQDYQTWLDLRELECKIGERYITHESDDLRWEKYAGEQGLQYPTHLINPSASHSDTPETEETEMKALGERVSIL

[10] = biological target: T2, Serine/threonine-protein kinase D2 (Homo sapiens, UniProt Q9BZL6); test: Inhibition of recombinant FLAG-tagged PKD2 (unknown origin) expressed in HEK293T cells using Syntide-2 as substrate measured after 15 mins by ADP-Glo assay
T2 sequence (Q9BZL6 whole entry): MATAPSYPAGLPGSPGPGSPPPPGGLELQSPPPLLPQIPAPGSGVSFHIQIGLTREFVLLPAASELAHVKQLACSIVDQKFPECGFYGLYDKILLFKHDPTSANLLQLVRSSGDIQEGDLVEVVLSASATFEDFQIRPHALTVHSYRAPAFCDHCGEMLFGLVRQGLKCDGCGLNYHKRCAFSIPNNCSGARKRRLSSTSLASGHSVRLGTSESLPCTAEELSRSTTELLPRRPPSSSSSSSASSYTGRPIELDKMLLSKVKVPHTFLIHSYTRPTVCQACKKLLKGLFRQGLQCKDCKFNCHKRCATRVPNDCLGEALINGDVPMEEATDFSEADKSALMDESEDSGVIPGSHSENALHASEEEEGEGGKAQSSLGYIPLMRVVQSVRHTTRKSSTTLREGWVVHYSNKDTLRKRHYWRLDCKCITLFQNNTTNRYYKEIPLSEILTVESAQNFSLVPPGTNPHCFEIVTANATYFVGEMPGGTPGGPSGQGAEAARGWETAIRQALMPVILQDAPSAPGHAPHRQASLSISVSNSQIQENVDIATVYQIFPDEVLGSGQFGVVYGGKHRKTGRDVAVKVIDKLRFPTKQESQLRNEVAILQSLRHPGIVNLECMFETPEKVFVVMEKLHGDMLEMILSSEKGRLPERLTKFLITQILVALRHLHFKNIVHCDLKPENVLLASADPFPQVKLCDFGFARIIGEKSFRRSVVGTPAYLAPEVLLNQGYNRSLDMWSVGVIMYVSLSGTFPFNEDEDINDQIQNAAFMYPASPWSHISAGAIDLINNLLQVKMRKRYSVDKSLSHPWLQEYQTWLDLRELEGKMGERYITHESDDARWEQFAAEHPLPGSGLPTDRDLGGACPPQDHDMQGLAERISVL

[11] = biological target: T3, Serine/threonine-protein kinase D3 (Homo sapiens, UniProt O94806); test: Inhibition of recombinant FLAG-tagged PKD3 (unknown origin) expressed in HEK293T cells using Syntide-2 as substrate measured after 15 mins by ADP-Glo assay
T3 sequence (O94806 whole entry): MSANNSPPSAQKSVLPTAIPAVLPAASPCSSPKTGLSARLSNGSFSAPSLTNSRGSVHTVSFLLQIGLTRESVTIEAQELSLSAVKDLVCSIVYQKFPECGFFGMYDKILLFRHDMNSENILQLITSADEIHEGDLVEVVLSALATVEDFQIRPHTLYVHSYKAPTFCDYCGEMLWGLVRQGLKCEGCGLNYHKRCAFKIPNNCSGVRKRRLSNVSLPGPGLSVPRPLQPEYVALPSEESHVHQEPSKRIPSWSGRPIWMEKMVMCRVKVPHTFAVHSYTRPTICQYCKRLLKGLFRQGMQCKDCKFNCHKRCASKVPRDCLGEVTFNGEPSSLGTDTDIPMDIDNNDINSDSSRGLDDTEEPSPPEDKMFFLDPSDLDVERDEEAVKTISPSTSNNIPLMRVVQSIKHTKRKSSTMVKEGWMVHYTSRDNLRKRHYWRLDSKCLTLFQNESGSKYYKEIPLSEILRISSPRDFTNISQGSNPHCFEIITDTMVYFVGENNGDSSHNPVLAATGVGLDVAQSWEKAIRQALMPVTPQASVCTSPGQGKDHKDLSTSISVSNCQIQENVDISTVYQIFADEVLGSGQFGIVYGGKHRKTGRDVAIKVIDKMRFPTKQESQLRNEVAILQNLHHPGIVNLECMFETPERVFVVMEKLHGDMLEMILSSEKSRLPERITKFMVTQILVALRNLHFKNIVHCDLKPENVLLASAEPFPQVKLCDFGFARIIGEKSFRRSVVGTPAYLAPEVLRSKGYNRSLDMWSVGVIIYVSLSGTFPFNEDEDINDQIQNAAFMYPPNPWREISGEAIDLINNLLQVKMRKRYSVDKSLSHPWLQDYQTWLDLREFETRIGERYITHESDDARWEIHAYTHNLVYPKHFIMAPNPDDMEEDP

[12] = test system: PANC-1; test: Antiproliferative activity against human PANC-1 cells assessed as reduction in cell proliferation at 5 uM measured after 48 to 144 hrs by MTT assay; assay type: functional, cell-based; conditions: time 48-144 hrs
In short: (§1)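 PANC-1 cells at 2000 cells/well, attached 4 h, then given compound at 5 µM or 0.25% DMSO vehicle. Grown 0, 48, 96 or 144 h, then MTT at 0.5 mg/mL final for 3 h, lysis in DMSO, absorbance at 550 nm. Four experiments (n=4), mean and SEM; two-way ANOVA with Dunnett's test against DMSO.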

[13] = biological target: Calcium/calmodulin-dependent protein kinase type II subunit alpha (Homo sapiens) (UniProt Q9UQM7); test: Inhibition of recombinant human full-length N-terminal GST-fused CaMK2alpha (1 to 478 residues) expressed in baculovirus expression system at 1 to 10 uM using Syntide-2 peptide as substrate measured after 10 mins by [gamma-32P]ATP by scintillation counting method; conditions: dose 1-10 µM
Sequence of Calcium/calmodulin-dependent protein kinase type II subunit alpha (Homo sapiens) (Q9UQM7 whole entry, the tested form may be a part): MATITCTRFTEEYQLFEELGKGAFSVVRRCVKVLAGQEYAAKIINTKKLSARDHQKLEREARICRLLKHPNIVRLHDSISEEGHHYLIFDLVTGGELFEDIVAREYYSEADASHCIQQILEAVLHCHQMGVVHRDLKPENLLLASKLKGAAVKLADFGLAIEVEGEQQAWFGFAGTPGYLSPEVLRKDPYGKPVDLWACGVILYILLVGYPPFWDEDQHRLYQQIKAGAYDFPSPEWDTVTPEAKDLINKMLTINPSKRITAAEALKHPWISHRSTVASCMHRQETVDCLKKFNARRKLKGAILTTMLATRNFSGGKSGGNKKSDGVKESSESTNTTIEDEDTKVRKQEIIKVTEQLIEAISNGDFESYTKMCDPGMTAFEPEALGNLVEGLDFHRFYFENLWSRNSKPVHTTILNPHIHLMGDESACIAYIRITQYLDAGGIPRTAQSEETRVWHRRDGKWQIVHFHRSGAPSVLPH
In short: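 Radiometric kinase assay in 40 µL: 50 mM Tris-HCl pH 7.4, 10 mM MgCl2, 2 mM CaCl2, calmodulin, 50 ng CAMKIIα, 2 µg Syntide-2 substrate, 25 µM ATP plus 2 µCi [γ-32P]ATP, with compounds at the indicated concentrations.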

[14] = biological target: Protein kinase C delta type (Homo sapiens) (UniProt Q05655); test: Inhibition of recombinant human full-length N-terminal GST-fused PKCdelta (1 to 676 residues) expressed in baculovirus expression system at 1 to 10 uM using MARCKS peptide as substrate measured after 10 mins by [gamma-32P]ATP by scintillation counting method; conditions: dose 1-10 µM
Sequence of Protein kinase C delta type (Homo sapiens) (Q05655 whole entry, looked up, the tested form may be a part): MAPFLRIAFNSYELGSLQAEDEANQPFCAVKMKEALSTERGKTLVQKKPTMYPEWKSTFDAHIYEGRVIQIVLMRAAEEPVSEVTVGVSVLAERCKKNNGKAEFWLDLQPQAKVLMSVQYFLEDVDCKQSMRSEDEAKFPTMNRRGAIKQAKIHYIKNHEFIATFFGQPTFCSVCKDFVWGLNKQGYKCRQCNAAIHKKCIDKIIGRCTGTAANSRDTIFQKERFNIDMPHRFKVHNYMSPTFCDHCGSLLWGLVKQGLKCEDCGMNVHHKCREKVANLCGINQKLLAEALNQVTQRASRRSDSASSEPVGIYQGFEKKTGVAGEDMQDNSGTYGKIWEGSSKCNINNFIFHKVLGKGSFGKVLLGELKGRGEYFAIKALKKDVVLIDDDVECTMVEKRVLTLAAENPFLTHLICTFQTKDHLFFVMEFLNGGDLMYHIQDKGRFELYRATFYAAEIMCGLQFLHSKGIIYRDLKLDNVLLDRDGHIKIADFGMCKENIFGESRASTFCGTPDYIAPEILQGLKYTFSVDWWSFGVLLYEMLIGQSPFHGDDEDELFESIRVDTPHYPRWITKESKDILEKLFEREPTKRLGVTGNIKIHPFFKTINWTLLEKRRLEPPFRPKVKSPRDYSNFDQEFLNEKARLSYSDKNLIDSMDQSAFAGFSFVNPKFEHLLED
In short: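 Radiometric PKCδ assay: 50 mM Tris-HCl pH 7.4, 10 mM MgCl2, 4 µL phosphatidylserine/PDBu vesicle stock (dried lipids resuspended in 50 mM Tris pH 7.4 and sonicated), 50 ng PKCδ, 5 µg MARCKS peptide substrate, 25 µM ATP plus 2 µCi [γ-32P]ATP.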

[15] = test system: PANC-1; test: Antiproliferative activity against human PANC-1 cells assessed as reduction in cell proliferation at 5 uM measured after 96 to 144 hrs by MTT assay; assay type: functional, cell-based; conditions: time 96-144 hrs; in short: as §1

Row | Structure (SMILES) | IC50 [1] [µM] | IC50 [2] [µM] | IC50 [3] [µM] | IC50 [4] [µM] | IC50 [5] [µM] | IC50 [6] [µM] | IC50 [7] [µM] | IC50 [8] [µM] | IC50 [9] [µM] | IC50 [10] [µM] | IC50 [11] [µM] | Activity [12] | inhibition [13] | inhibition [14] | Activity [15]
1 | Cn1cc(-c2nn(C(C)(C)C)c3ncnc(N)c23)c2ccccc21 | > 78.3 | 21.3 | 63 | 73.9 | > 41.4 | > 25.6 | > 33.7 | > 38.2 |  |  |  |  |  |  | 
2 | CC[C@@H](N)CNc1ccnc(-c2cc(-c3cnn(C)c3)ccc2O)n1 | 0.6 | 1.8 | 1.7 | 1.9 | 1 | 1 | 2.2 | 0.7 | 0.016 | 0.009 |  |  |  |  | 
3 | CC(C)(C)n1nc(Cc2cccc3ccccc23)c2c(N)ncnc21 | > 100 | 23 | > 100 | > 100 | > 26.1 | 24.1 | > 36.3 | > 23.7 | 1.01 | 0.786 | 0.616 |  |  |  | 
4 | Nc1ncnc2c1c(-c1c[nH]c3ccccc13)nn2CC1CCNCC1 | 80.6 | 40.7 | > 100 | > 95.8 | 42.7 | 17.9 | > 100 | 35.3 |  |  |  | inactive |  |  | 
5 | CC(C)(CO)Cn1nc(-c2c[nH]c3ccccc23)c2c(N)ncnc21 | 52.6 | 4.7 | 13.4 | 14 | 13.1 | 27.6 | 12 | 19.6 |  |  |  |  |  |  | 
6 | CC(C)(C)n1nc(-c2c[nH]c3ccccc23)c2c(N)ncnc21 | 39.2 | 1.6 | 2.5 | 4 | 9.8 | 7.8 | 3.7 | 9.7 | 0.108 | 0.094 | 0.108 |  | inactive | inactive | Active
7 | CCOc1ccc2cc(-c3nn(CC4CCN(C)CC4)c4ncnc(N)c34)ccc2n1 | 45.2 | > 100 | > 55.2 | > 100 | 35.5 | > 100 | > 100 | 30.4 |  |  |  |  |  |  | 
